# From ChEMBL document CHEMBL1155832, “Design, synthesis, and biological evaluation of antiviral agents targeting flavivirus envelope proteins” (J Med Chem, 2008)
# Tests used:
# [1] = tested on: Yellow fever virus; assay: Antiviral activity against IRES-luciferase tagged Yellow fever virus in BHK15 cells assessed as reduction of luciferase activity after 36 hrs; assay type: functional, organism-based; conditions: BHK15, 36 h
# [2] = Cytotoxicity against BHK15 cells assessed as cell viability after 36 hrs by MTT assay; assay type: cell-based, Mesocricetus auratus; conditions: hamster, bhk15, 36 h
# [3] = Therapeutic index, ratio of CC50 for BHK15 cells to EC50 IRES-luciferase tagged Yellow fever virus; assay type: cell-based; conditions: hamster, read-out: Ratio CC50/EC50
# [4] = tested on: Yellow fever virus; assay: Antiviral activity against IRES-luciferase tagged Yellow fever virus in BHK15 cells assessed as reduction of luciferase activity at 50 uM after 36 hrs; assay type: functional; conditions: BHK15, 36 h
# In short: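 Primary screen of the YFV-IRES-Luc (YFV 17D reporter) infection at MOI 0.1 in confluent BHK-15 cells. Compound was given at a single 50 µM concentration for ~36 h at 37 °C, 5% CO2. Percent inhibition came from lysate firefly luciferase luminescence versus DMSO-treated infected cells. Over 50% inhibition counted as active.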
# [5] = tested on: dengue virus type 2; assay: Antiviral activity against Dengue virus 2 16681 in BHK15 cells at 50 uM after 48 hrs by immunofluorescence assay; assay type: functional; conditions: Dengue virus, 16681, BHK15, 48 h
# In short: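 Den-2 strain 16681 added to BHK monolayers at MOI 0.025 for 1 h at room temperature, then washed with PBS. Overlaid with MEM + 2.5% FBS containing compound at 50 µM and kept at 34 °C for 48 h. Fixed cells were stained with anti-dengue capsid antibody (2 h), a TRITC secondary and DAPI. Infected versus total cells were counted in three random fields per well to give percent inhibition.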
Structure (SMILES),EC50 [1],CC50 [2],selectivity ratio [3],inhibition at 50 µM [4],inhibition at 50 µM [5]
ClCc1csc(-c2ccc(Cl)cc2)n1,> 50 µM,–,–,–,–
COC(=O)c1sc(NC(=O)Nc2ccc(C(C)=O)cc2)nc1C,13.9 µM,155 µM,11.2,–,–
Cc1nc(-c2ccc(Cl)cc2)sc1C(=O)OCC12CC3CC(CC(C3)C1)C2,> 50 µM,–,–,–,–
COC(=O)c1sc(N(Cc2ccc(C(C)=O)cc2)C(C)=O)nc1C,> 50 µM,–,–,–,–
Cc1nc(-c2ccc(Cl)cc2)sc1C(=O)NCc1ccc(Cl)c(Cl)c1,> 50 µM,–,–,–,–
C/C(=N\NC(=N)N)c1ccc(NC(=O)Nc2ccc(/C(C)=N/NC(=N)N)cc2)cc1,13 µM,398 µM,30.6,–,–
COC(=O)c1sc(-c2ccncc2)nc1C,> 50 µM,–,–,–,–
Cc1nc(-n2nc(-c3ccccc3)cc2-c2ccccc2)sc1C(=O)OCC12CC3CC(CC(C3)C1)C2,> 50 µM,–,–,–,–
CC(=O)c1ccc(NC(=O)Nc2nc(C)c(C(=O)NCc3ccc(Cl)cc3Cl)s2)cc1,> 50 µM,–,–,–,–
COC(=O)c1sc(NC(=O)Nc2ccc(/C(C)=N/NC(N)=O)cc2)nc1C,> 50 µM,–,–,–,–
Cc1nc(-n2nc(-c3ccccc3)cc2-c2ccccc2)sc1C(=O)/C=C/c1ccc(Cl)c(Cl)c1,51 µM,70 µM,1.37,–,–
COC(=O)c1sc(-c2ccc(Cl)cc2)nc1C,> 50 µM,–,–,–,–
Clc1ccc(-c2nc(CSc3cccc(Cl)c3)cs2)cc1,> 50 µM,–,–,–,–
COC(=O)c1sc(N(Cc2ccc(C(C)=O)cc2)Cc2ccc(C(C)=O)cc2)nc1C,25 µM,200 µM,8,–,–
Nc1ccc(SCc2csc(-c3ccc(Cl)cc3)n2)cc1,29 µM,151 µM,5.2,–,–
Nc1ccc(SCc2csc(-c3ccccc3Cl)n2)cc1,40 µM,131 µM,3.2,–,–
Cc1nc(-n2nc(-c3ccccc3)cc2-c2ccccc2)sc1C(=O)O,> 50 µM,–,–,–,–
Cc1csc(-c2ccc(Cl)cc2)n1,> 50 µM,–,–,–,–
COC(=O)c1sc(NC(=O)Nc2ccc(/C(C)=N/NC(=N)N)cc2)nc1C,> 50 µM,–,–,–,–
CC(=O)c1ccc(NC(=O)Nc2nc(C)c(C(=O)O)s2)cc1,> 50 µM,–,–,–,–

Structure (SMILES),EC50 [1],CC50 [2],selectivity ratio [3],inhibition at 50 µM [4],inhibition at 50 µM [5]
Nc1ccc(SCc2csc(-c3ccccc3)n2)cc1,37 µM,155 µM,4.2,–,–
Nc1ccc(SCc2csc(-c3cccnc3)n2)cc1,> 50 µM,–,–,–,–
Cc1nc(-n2nc(-c3ccccc3)cc2-c2ccccc2)sc1C(=O)OCc1ccc(I)cc1,> 50 µM,–,–,–,–
Nc1ccccc1SCc1csc(-c2ccccc2)n1,46 µM,119 µM,2.6,–,–
CC(=O)c1ccc(NC(=O)Nc2nc(C)c(C(=O)NCc3ccc(Cl)c(Cl)c3)s2)cc1,37 µM,138 µM,3.7,–,–
Cc1nc(-n2nc(-c3ccccc3)cc2-c2ccccc2)sc1C(=O)NCc1ccc(Cl)c(Cl)c1,5 µM,186 µM,37,–,–
c1ccc(-c2cc(-c3ccccc3)[nH]n2)cc1,44 µM,123 µM,2.8,–,–
Nc1ccccc1SCc1csc(-c2ccc(Cl)cc2)n1,31 µM,61 µM,2,–,–
CCCCCCCCOC(=O)c1sc(-n2nc(-c3ccccc3)cc2-c2ccccc2)nc1C,> 50 µM,–,–,–,–
CC(=O)c1ccc(CN(Cc2ccc(C(C)=O)cc2)c2nc(C)c(C(=O)NCc3ccc(Cl)cc3Cl)s2)cc1,> 50 µM,–,–,–,–
Nc1ccccc1SCc1csc(-c2ccccc2Cl)n1,46 µM,133 µM,2.9,–,–
Cc1nc(-n2nc(-c3ccccc3)cc2-c2ccccc2)sc1C(=O)OC(C)C,> 50 µM,–,–,–,–
COC(=O)c1sc(-c2ccc(Cl)cc2)nc1C(Br)Br,0.9 µM,153 µM,170,99%,99%
C/C(=N\NC(N)=O)c1ccc(NC(=O)Nc2nc(C)c(C(=O)NCc3ccc(Cl)cc3Cl)s2)cc1,> 50 µM,–,–,–,–
COC(=O)c1sc(-c2ccccc2)nc1C,> 50 µM,–,–,–,–
Nc1ccccc1SCc1csc(-c2cccnc2)n1,> 50 µM,–,–,–,–
CCOC(=O)c1sc(-n2nc(-c3ccccc3)cc2-c2ccccc2)nc1C,> 50 µM,–,–,–,–
Cc1nc(-n2nc(-c3ccccc3)cc2-c2ccccc2)sc1C(=O)Oc1ccc(I)cc1,> 50 µM,–,–,–,–
C/C(=N\NC(=N)N)c1ccc(NC(=O)Nc2nc(C)c(C(=O)NCc3ccc(Cl)cc3Cl)s2)cc1,37.6 µM,154 µM,4.1,–,–
